According to ChEMBL document CHEMBL1208680, “Synthesis and cytotoxicity screening of substituted isobenzofuranones designed from anacardic acids” (Eur J Med Chem, 2010):
Converted amounts (≈) assume the structure as drawn. The source made the active and inactive calls. No cut-off for these calls is given here.

What was measured:
PBMC = assay: Cytotoxicity against human PBMC after 72 hrs by Alamar blue assay; assay type: cell-based
Outline: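 PBMC were isolated from heparinized blood of healthy donors on Histopaque-1077 and cultured in RPMI 1640 with 20% FBS plus 2% phytohaemagglutinin. Compounds were added after 24 h at 0.39–25.00 in 0.1% DMSO for 72 h. Alamar Blue was added 24 h before the end. Absorbance at 570 and 595 nm was converted to % reduced. IC50 by non-linear regression, triplicate, two independent experiments.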

HL-60 [1] = assay: Cytotoxicity against human HL60 cells assessed as cell viability by BrdU incorporation assay; assay type: functional, cell-based
Outline: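 HL-60 cells at 0.3 × 10⁶ cells/mL were treated for 24 h, with BrdU added for the final 3 h. Cytospin slides were stained by peroxidase immunocytochemistry with diaminobenzidine and haematoxylin counterstain. Two hundred cells per sample were scored for % BrdU-positive. Vehicle was 0.1% DMSO and the positive control doxorubicin. Mean ± S.E.M. from three independent experiments in triplicate.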

HL-60 [2] = assay: Cytotoxicity against human HL60 cells after 72 hrs by MTT assay; assay type: functional, cell-based; conditions: HL-60, 72 h
Outline: (§1)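 Cell lines obtained from NCI, kept in RPMI 1640 with 10% FBS, 2 mM glutamine and penicillin/streptomycin at 37 °C, 5% CO2. Seeding: HL-60 0.3 × 10⁶, SF295 0.6 × 10⁵, MDA-MB435 0.1 × 10⁶ cells/mL. Compounds were added 24 h after seeding at 0.39–25.00 in 0.1% DMSO and left for 72 h. MTT at 0.5 mg/mL was added for 3 h, formazan dissolved in DMSO, absorbance read at 595 nm. IC50 by non-linear regression, triplicate, two independent experiments. Doxorubicin served as positive control.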

HL-60 [3] = assay: Induction of apoptosis in human HL60 cells assessed as reduction of cells in intact membrane at 6 ug/ml by AO/BE staining; assay type: functional, cell-based
MDA-MB-435 = assay: Cytotoxicity against human MDA-MB-435 cells after 72 hrs by MTT assay; assay type: functional, cell-based; conditions: MDA-MB-435, 72 h; outline: as §1
SF-295 = assay: Cytotoxicity against human SF295 cells after 72 hrs by MTT assay; assay type: functional, cell-based; conditions: SF-295, 72 h; outline: as §1
HL-60 [4] = assay: Induction of apoptosis in human HL60 cells assessed as increase in DNA strand breaks after 12 hrs by Comet assay; assay type: functional, cell-based
Outline: (§2)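 Alkaline comet assay on HL-60 cells exposed for 3, 6, 12 or 24 h. Lysis at pH 10, 4 °C, at least 1 h. Unwinding for 20 min in 300 mM NaOH/1 mM EDTA (pH >13), then electrophoresis at 0.81 V/cm for 20 min, 4 °C. Tail classes 0–4 were scored visually on 300 cells and converted to a damage index of 0–400. Vehicle was 0.1% DMSO.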

HL-60 [5] = assay: Induction of apoptosis in human HL60 cells assessed as reduction in viable cells after 24 hrs; assay type: functional, cell-based
Outline: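 HL-60 cells were exposed for 24 h. Cells were stained with acridine orange and ethidium bromide (each 100 in PBS) and examined by fluorescence microscopy, 300 cells counted per point. Vehicle was 0.1% DMSO; doxorubicin was the positive control. Three independent experiments in triplicate, ANOVA with Newman-Keuls test.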

HL-60 [6] = assay: Induction of apoptosis in human HL60 cells assessed as increase in DNA damage by Comet assay; assay type: functional, cell-based; conditions: TDE = time-dependent effect; outline: as §2
HL-60 [7] = assay: Induction of apoptosis in human HL60 cells assessed as increase in DNA damage after 24 hrs by Comet assay; assay type: functional, cell-based; outline: as §2
HL-60 [8] = assay: Induction of apoptosis in human HL60 cells assessed as increase in DNA double strand breaks after 24 hrs by Comet assay; assay type: functional, cell-based
Outline: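 Neutral comet assay on HL-60 cells treated for 24 h at 6. Electrophoresis in 100 mM Tris/300 mM sodium acetate, pH 8.5, after 60 min equilibration, then 60 min at 0.5 V/cm. Damage index was scored visually. Vehicle was 0.1% DMSO.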

HL-60 [9] = assay: Induction of apoptosis in human HL60 cells assessed as reduction of cells in intact membrane at 3 ug/ml by AO/BE staining; assay type: functional, cell-based

## CCCCCCCCCCCCC/C=C/c1cccc(OC)c1C(=O)OC
PBMC
  IC50: 19.8 µg/mL (≈ 52.9 µM)
HL-60 [1]
  Activity: Active
HL-60 [2]
  IC50: 9.96 µg/mL (≈ 26.6 µM)
HL-60 [3]
  Activity: Active
MDA-MB-435
  IC50: 3.31 µg/mL (≈ 8.84 µM)
SF-295
  IC50: 12.8 µg/mL (≈ 34.3 µM)
HL-60 [4]
  Activity: Active
HL-60 [5]
  Activity: Dose-dependent effect

## CCCCCCCCCCCCCCCc1cccc(OC)c1C(=O)OC
PBMC
  IC50: > 25 µg/mL
HL-60 [2]
  IC50: > 25 µg/mL
MDA-MB-435
  IC50: > 25 µg/mL
SF-295
  IC50: > 25 µg/mL

## CCCCCCCCCCCCCC(=O)C1OC(=O)c2c(OC)cccc21 (racemic)
HL-60 [6]
  Activity: tde
PBMC
  IC50: 14.5 µg/mL (≈ 38.7 µM)
HL-60 [1]
  Activity: inactive
HL-60 [2]
  IC50: 3.24 µg/mL (≈ 8.65 µM)
HL-60 [7]
  Activity: Dose-dependent effect
HL-60 [3]
  Activity: Active
MDA-MB-435
  IC50: 8.7 µg/mL (≈ 23.2 µM)
SF-295
  IC50: 10.1 µg/mL (≈ 26.9 µM)
HL-60 [8]
  Activity: Active
HL-60 [9]
  Activity: Active
HL-60 [5]
  Activity: Dose-dependent effect

## COc1cccc2c1C(=O)c1c(O)c3c(c(O)c1C2=O)C[C@@](O)(C(=O)CO)C[C@@H]3O[C@H]1C[C@H](N)[C@H](O)[C@H](C)O1 [DOXORUBICIN]
MDA-MB-435
  IC50: 0.03 µg/mL (≈ 0.0552 µM)
SF-295
  IC50: 0.04 µg/mL (≈ 0.0736 µM)

## CCCCCCCCCCCCCC(O)C1OC(=O)c2c(OC)cccc21 (racemic)
PBMC
  IC50: > 25 µg/mL
HL-60 [1]
  Activity: Active
HL-60 [2]
  IC50: 21 µg/mL (≈ 55.8 µM)
HL-60 [3]
  Activity: Active
MDA-MB-435
  IC50: 12.3 µg/mL (≈ 32.6 µM)
SF-295
  IC50: > 25 µg/mL
HL-60 [4]
  Activity: Active

## CCCCCCCCCCCCCCC(Br)c1cccc(OC)c1C(=O)OC (stereo unspecified)
PBMC
  IC50: > 25 µg/mL
HL-60 [2]
  IC50: > 25 µg/mL
MDA-MB-435
  IC50: > 25 µg/mL
SF-295
  IC50: > 25 µg/mL
